Legend:
[1] = folding enthalpy; higher = less favourable; fluorescence melt of hairpins on a sequencing array, two-state fit; conditions: sodium 0.088 M
Summary of the method: (§1)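 On a sequenced MiSeq flow cell, library hairpins with annealed Cy3 and quencher oligos were imaged for Cy3 fluorescence in 2.5 °C steps up to 60 °C, in 50 mM Na-HEPES pH 8.0, 25 mM NaCl. Normalisation used pre-quench Cy3 and control constructs. Bootstrapped two-state fits gave melting temperature and folding enthalpy, combined by inverse variance across four replicates and with fitted temperatures raised by 9.35 °C to match UV melts.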

[2] = melting temperature; fluorescence melt of hairpins on a sequencing array, two-state fit, raised by 9.35 °C to match UV melts; conditions: sodium 0.088 M
Summary of the method: as §1

| Sequence | folding enthalpy [1] [kJ/mol] | Tm [2] [°C] |
| --- | --- | --- |
| GAGTCGCGAAAGCGCCTC (((.(((....))).))) | -99 | 54.8 |
| GAGTCGCGAAAGCGTCTC (((.(((....))).))) | -93.3 | 54.7 |
| GAGTCGGCGAAAGCCCTC (((..(((....)))))) | -40.2 | 25.6 |
| GAGTCTCCGAAAGGACTC (((..(((....)))))) | -91.2 | 39 |
| GAGTGAACGAAAGTTCTC (((..(((....)))))) | -47.1 | 29.9 |
| GAGTGACGAAAGTCCTC (((.(((....)))))) | -81.4 | 47.9 |
| GAGTGAGGAAACTTACTC ((((.((....)).)))) | -117 | 38.1 |
| GAGTGCGAAAGCAACCTC ((((((....)))..))) | -56.3 | 37.7 |
| GAGTGCGAAAGCAAGCTC ((((((....)))..))) | -59.5 | 43.6 |
| GAGTGCGAAAGCAGTCTC ((((((....)))..))) | -99.3 | 58.1 |
| GAGTGCGAAAGCATCTC ((((((....))).))) | -87.8 | 52.1 |
| GAGTGCGGAAACACACCC (.(((.(....).))).) | -64.9 | 28.1 |
| GAGTGCGGAAACGCGTTC ((..(((....)))..)) | -54.5 | 34.3 |
| GAGTGCGGAAACGTGCTC (((..((....))..))) | -159 | 49.5 |
| GAGTGGGGAAACCCACTC (((((((....))))))) | -125 | 67.7 |
| GAGTGGGGAAACCTGCTC (((..((....))..))) | -112 | 39.8 |
| GAGTGTCCGAAAGGACTC (((..(((....)))))) | -36.4 | 31.9 |
| GAGTGTGGAAACACATTC ((.((((....)))).)) | -73.8 | 42.5 |
| GAGTTACGAAAGTACCTC (((.(((....))).))) | -103 | 40.3 |
| GAGTTCCGAAAGGAGCTC (((.(((....))).))) | -155 | 57.1 |
| GAGTTCCGAAAGGATCTC (((.(((....))).))) | -123 | 47.3 |
| GAGTTCGGAAACGAACTC (((((((....))))))) | -165 | 67.3 |
| GAGTTCGGAAACGAATTC ((.((((....)))).)) | -129 | 44 |

| Sequence | folding enthalpy [1] [kJ/mol] | Tm [2] [°C] |
| --- | --- | --- |
| GAGTTCGGAAACGAGCTC (((.(((....))).))) | -131 | 51.7 |
| GAGTTCGGAAACGGATTC ((.(.((....)).).)) | -73 | 27.3 |
| GAGTTGCGAAAGCATCTC (((.(((....))).))) | -120 | 50.1 |
| GAGTTGGGAAACCGACTC ((((.((....)).)))) | -168 | 51.5 |
| GAGTTTGAAAAAACTC ((((((....)))))) | -135 | 50.8 |
| GAGTTTGGAAACAAACCC (.(((((....))))).) | -77.4 | 37.3 |
| GAGTTTGGAAACAAACTC (((((((....))))))) | -180 | 58.3 |
| GATAACCGAAAGGTGATC (((.(((....))).))) | -117 | 47.8 |
| GATAACGAAAGTTAGATC ((((((....)))..))) | -70.2 | 35.3 |
| GATAACGAAAGTTATC ((((((....)))))) | -138 | 53.9 |
| GATAACGGAAACGTTATC (((((((....))))))) | -200 | 56.4 |
| GATAACGGAAACGTTGTC ((.((((....)))).)) | -117 | 45.8 |
| GATAAGCGAAAGCTGATC (((.(((....))).))) | -110 | 47.5 |
| GATAAGGGAAACCCTATC ((((.((....)).)))) | -65.3 | 30.6 |
| GATAAGGGAAACCTTATC (((((((....))))))) | -185 | 49.7 |
| GATAAGGGAAACCTTGTC ((.((((....)))).)) | -86.8 | 37.9 |
| GATAATGGAAACATTGTC ((.((((....)))).)) | -131 | 36.2 |
| GATACACGAAAGTGATC (((.(((....)))))) | -51.8 | 36.8 |
| GATACAGAAATGTATC ((((((....)))))) | -127 | 44.8 |
| GATACCGAAAGGTGATC ((((((....))).))) | -65.9 | 38.1 |
| GATACCGGAAACGGTATC (((((((....))))))) | -143 | 65 |
| GATACGAAAGTATC (((((....))))) | -135 | 56.6 |
| GATACGCGAAAGCGATC (((.(((....)))))) | -54.8 | 37.7 |

| Sequence | folding enthalpy [1] [kJ/mol] | Tm [2] [°C] |
| --- | --- | --- |
| GATAGACCGAAAGGTATC (((..(((....)))))) | -47.4 | 28.2 |
| GATAGACGAAAGTCCATC (((.(((....))).))) | -55.6 | 35.1 |
| GATAGACGAAAGTCGATC (((.(((....))).))) | -108 | 51.2 |
| GATAGCGAAAGCTAATC ((((((....))).))) | -53.5 | 40.7 |
| GATAGCGAAAGCTCGATC ((((((....)))..))) | -42.1 | 24.8 |
| GATAGCGAAAGCTGGATC ((((((....)))..))) | -53.9 | 29.6 |
| GATAGCGAAAGCTTGATC ((((((....)))..))) | -34.3 | 25.1 |
| GATAGCGGAAACACTATC (((((.(....).))))) | -116 | 36.5 |
| GATAGCGGAAACGCTATC (((((((....))))))) | -144 | 65.7 |
| GATAGTGAAAACTATC ((((((....)))))) | -126 | 48.4 |
| GATAGTGGAAACGCTATC (((((.(....).))))) | -107 | 42.9 |
| GATATAACGAAAGTTATC (((..(((....)))))) | -65.2 | 30.6 |
| GATATACCGAAAGGTATC (((..(((....)))))) | -55.6 | 32.8 |
| GATATACGAAAGTAAATC (((.(((....))).))) | -61.2 | 33 |
| GATATAGCGAAAGCTATC (((..(((....)))))) | -42.3 | 33.9 |
| GATATAGGAAACTGTATC ((((.((....)).)))) | -89.6 | 34.6 |
| GATATCCGAAAGGAGATC (((.(((....))).))) | -139 | 49.9 |
| GATATCGCGAAAGCGATC (((..(((....)))))) | -29.6 | 35.2 |
| GATATGCCGAAAGGCATC (((..(((....)))))) | -30.1 | 38.5 |
| GATATGGAAACATATC ((((((....)))))) | -124 | 46.1 |
| GATATGGGAAACCACATC (((.(((....))).))) | -62.6 | 28.4 |
| GATATGGGAAACCATACC (.(((((....))))).) | -62.8 | 29.5 |
